Here are results for 14 molecules from PubChem BioAssay.

Each structure is given as a SMILES string. This is one part of the list. A number with no mark means an inactive call.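 The calls were made as follows: active = mean percent activation of the reporter above a cutoff set as the average over tested compounds plus their standard deviation; inactive = the rest.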

Oxysterols receptor LXR-beta (Homo sapiens), sequence (P55055 whole entry, looked up, the tested form may be a part): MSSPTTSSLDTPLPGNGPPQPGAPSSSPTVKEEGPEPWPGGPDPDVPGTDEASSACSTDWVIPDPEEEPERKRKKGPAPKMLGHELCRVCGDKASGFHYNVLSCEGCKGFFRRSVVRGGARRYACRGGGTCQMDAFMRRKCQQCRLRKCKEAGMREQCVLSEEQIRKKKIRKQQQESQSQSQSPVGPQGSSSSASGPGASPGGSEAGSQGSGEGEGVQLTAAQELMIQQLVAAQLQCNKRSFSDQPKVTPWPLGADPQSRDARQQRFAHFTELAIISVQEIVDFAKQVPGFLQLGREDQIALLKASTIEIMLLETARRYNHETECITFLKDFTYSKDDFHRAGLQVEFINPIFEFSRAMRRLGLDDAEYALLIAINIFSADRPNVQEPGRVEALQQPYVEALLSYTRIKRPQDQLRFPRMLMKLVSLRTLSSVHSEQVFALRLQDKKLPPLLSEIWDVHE

For this test, the target named is Oxysterols receptor LXR-beta (Homo sapiens) (UniProt P55055). The experiment in a line: nonspecific reporter activation via LXR – cell-based, luminescence, HEK293, H. contortus campaign, counter-screen for hcDAF-12 agonist project, confirmation (AID 743027). The settings on record: HEK293 Gal4-LXR tk-luc reporter, 24 h, at 6.8 µM, hits give high values, normalized: DMSO 0%, positive control 100%. The method in brief:
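material = Gal4-LXR and tk-luc reporter transfected HEK293 cells | benchmarks = DMSO low control, positive-control high control | compound dosing = one nominal 6.8 µM dose, 0.68% DMSO | repeats = three replicates per compound | times = 24 h compound exposure at 37 °C, 5% CO2 | detection = One-Glo luciferase luminescence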
(A counterscreen serves to expose hits that act by an unwanted route or on another target.)
On to `Cc1noc(C)c1/C=N/Nc1ccc2ccccc2n1`, for which the activation was 1.54%.

As to `CC(=O)Nc1cccc(-c2csc(Nc3cccc(C)n3)n2)c1`, the activation was 1.08%.

Regarding `Clc1ccc(Nc2nc(-c3cccs3)cs2)nc1`, the activation is 2.13%.

As to `CCNc1nc(-c2cc3ccccc3o2)cs1`, the activation is 2.08%.

On to `COc1ccc2nc(SCc3ccccc3)nc(C)c2c1`, for which the activation is 1.78%.

`O=C(Nc1ccc2c(c1)CCC2)c1ccc(Br)s1`: the activation is 2.03%.

For the molecule `Cc1ccc(NC(=O)c2csc3c2CCCC3)cc1`, the activation was 1.06%.

For `Cc1ccccc1Nc1nc(N)nc(CSc2ccccc2)n1`, the activation is 1.61%.

As for `COc1ccc(-c2csc(Cc3nc(O)cs3)n2)cc1`, the activation was 1.22%.

In the case of `c1ccc(Nc2nc(-c3ccncc3)cs2)nc1`, the activation was 1.73%.

On to `CCOc1ccc2nc(C(=O)N3CCCC(C)C3)sc2c1` (centres undefined), for which the activation was 1.14%.

Turning to `Cc1cccc(NC(=O)Nc2ccc3c(c2)OCO3)n1`, the activation is 0.92%.

For `COc1ccc(-n2nnnc2-c2nc3ccccc3s2)cc1`, the activation is 1.88%.

Turning to `Cc1cc(C)c2nc(NC(=O)C3CCCO3)sc2c1` (centres undefined), the activation is 1.55%.
